Converted amounts (≈) assume the structure as drawn.
Legend:
[1] = test system: Human immunodeficiency virus 1; experiment: Antiviral activity against wild type HIV1 infected in human MT4 cells assessed as protection against virus-induced cytopathogenicity after 5 days by MTT assay; conditions: Human immunodeficiency virus 1, MT4, 120 h
[2] = Cytotoxicity against human mock-infected MT4 cells after 4 days by MTT assay; assay type: cell-based
Procedure, shortened: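 Mock-infected MT-4 cells were grown in HEPES-buffered RPMI-1640 with 10% heat-inactivated FCS and subcultured every 3–4 d. Viability was read by MTT at 7.5 mg/ml for 1 h at 37 °C, with formazan dissolved in acidified Triton X-100/isopropanol and read at A540 minus A690. CC50 is the concentration lowering OD540 of the mock-infected control by 50%.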

Row | Structure (SMILES) | EC50 [1] | CC50 at 96 h [2]
1 | Cc1cccc2c(CC(=O)Nc3nc4ccc([N+](=O)[O-])cc4s3)cc(=O)oc12 | 12 µg/mL (≈ 30.3 µM) | > 12 µg/mL
2 | Cc1cccc2c(CC(=O)Nc3nc4ccc(Cl)cc4s3)cc(=O)oc12 | 21 µg/mL (≈ 54.6 µM) | > 21 µg/mL
3 | Cc1cccc2c(CC(=O)Nc3nc4ccc(F)cc4s3)cc(=O)oc12 | 100 µg/mL (≈ 271 µM) | > 100 µg/mL
4 | Cc1cccc2c(CC(=O)Nc3nc4cc(Cl)c(F)cc4s3)cc(=O)oc12 | 58 µg/mL (≈ 144 µM) | > 58 µg/mL
5 | Cc1ccc2c(CC(=O)Nc3nc4ccc([N+](=O)[O-])cc4s3)cc(=O)oc2c1 | 49 µg/mL (≈ 124 µM) | > 49 µg/mL
6 | Cc1ccc2c(CC(=O)Nc3nc4ccc(Cl)cc4s3)cc(=O)oc2c1 | 44 µg/mL (≈ 114 µM) | > 44 µg/mL
7 | Cc1ccc2c(CC(=O)Nc3nc4ccc(F)cc4s3)cc(=O)oc2c1 | 44 µg/mL (≈ 119 µM) | > 44 µg/mL
8 | Cc1ccc2c(CC(=O)Nc3nc4cc(Cl)c(F)cc4s3)cc(=O)oc2c1 | 17 µg/mL (≈ 42.2 µM) | > 17 µg/mL
9 | Cc1ccc2oc(=O)cc(CC(=O)Nc3nc4ccc([N+](=O)[O-])cc4s3)c2c1 | 32 µg/mL (≈ 80.9 µM) | > 32 µg/mL
10 | Cc1ccc2oc(=O)cc(CC(=O)Nc3nc4ccc(Cl)cc4s3)c2c1 | 27 µg/mL (≈ 70.2 µM) | > 27 µg/mL
11 | Cc1ccc2oc(=O)cc(CC(=O)Nc3nc4ccc(F)cc4s3)c2c1 | 20 µg/mL (≈ 54.3 µM) | > 20 µg/mL
12 | Cc1ccc2oc(=O)cc(CC(=O)Nc3nc4cc(Cl)c(F)cc4s3)c2c1 | 12 µg/mL (≈ 29.8 µM) | > 12 µg/mL
13 | Cc1ccc2c(CC(=O)Nc3nc4ccc([N+](=O)[O-])cc4s3)cc(=O)oc2c1C | 9 µg/mL (≈ 22 µM) | > 9 µg/mL
14 | Cc1ccc2c(CC(=O)Nc3nc4ccc(Cl)cc4s3)cc(=O)oc2c1C | 60 µg/mL (≈ 150 µM) | > 60 µg/mL
15 | Cc1ccc2c(CC(=O)Nc3nc4ccc(F)cc4s3)cc(=O)oc2c1C | 24 µg/mL (≈ 62.8 µM) | > 24 µg/mL
16 | Cc1ccc2c(CC(=O)Nc3nc4cc(Cl)c(F)cc4s3)cc(=O)oc2c1C | 97 µg/mL (≈ 233 µM) | > 97 µg/mL
17 | Cc1cc(C)c2oc(=O)cc(CC(=O)Nc3nc4ccc([N+](=O)[O-])cc4s3)c2c1 | 100 µg/mL (≈ 244 µM) | > 100 µg/mL
18 | Cc1cc(C)c2oc(=O)cc(CC(=O)Nc3nc4ccc(Cl)cc4s3)c2c1 | 65 µg/mL (≈ 163 µM) | > 65 µg/mL
19 | Cc1cc(C)c2oc(=O)cc(CC(=O)Nc3nc4ccc(F)cc4s3)c2c1 | 38 µg/mL (≈ 99.4 µM) | > 38 µg/mL
20 | Cc1cc(C)c2oc(=O)cc(CC(=O)Nc3nc4cc(Cl)c(F)cc4s3)c2c1 | 16 µg/mL (≈ 38.4 µM) | > 16 µg/mL
21 | O=C(Cc1cc(=O)oc2cc(O)ccc12)Nc1nc2ccc([N+](=O)[O-])cc2s1 | 8 µg/mL (≈ 20.1 µM) | > 8 µg/mL
22 | O=C(Cc1cc(=O)oc2cc(O)ccc12)Nc1nc2ccc(Cl)cc2s1 | 7 µg/mL (≈ 18.1 µM) | > 7 µg/mL
23 | O=C(Cc1cc(=O)oc2cc(O)ccc12)Nc1nc2ccc(F)cc2s1 | 21 µg/mL (≈ 56.7 µM) | > 21 µg/mL
24 | O=C(Cc1cc(=O)oc2cc(O)ccc12)Nc1nc2cc(Cl)c(F)cc2s1 | 100 µg/mL (≈ 247 µM) | > 100 µg/mL
25 | COc1ccc2nc(NC(=O)Cc3cc(=O)oc4c3ccc3ccccc34)sc2c1 | 100 µg/mL (≈ 240 µM) | > 100 µg/mL
26 | COc1ccc2nc(NC(=O)Cc3cc(=O)oc4ccc5ccccc5c34)sc2c1 | 100 µg/mL (≈ 240 µM) | > 100 µg/mL
27 | Cc1cn([C@H]2C[C@H](N=[N+]=[N-])[C@@H](CO)O2)c(=O)[nH]c1=O [ZIDOVUDINE] | 0.0012 µg/mL (≈ 0.00449 µM) | 65.4 µg/mL (≈ 245 µM)
